Assay outcomes from PubChem.
A selection: hits, their analogues and other compounds. The true share with any hit is near 2.3%.
NR2E3 ag-1 – activates human NR2E3 receptor; 360,000 tested, 0.35% active; inhibition of corepressor binding, % at 3.98 µM; Q9Y5X4; CHO-S Gal4-NCOR/VP16-NR2E3 two-hybrid, luciferase; AID 602229;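 active means inhibition above the mean of all tested compounds plus 3 SD, cut at about 70% in these data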;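 further: 0% = DMSO with NR2E3 transfected cells and 100% = cells lacking NR2E3 construct; higher means lower luciferase signal from less NR2E3 corepressor binding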
GalR3 antag – antagonists of human GalR3. O60755. 360,000 tested, 0.44% active. inhibition, % at 3 µM. HEK293 GalR3-CNG cAMP membrane potential fluorescence; galR3 body fused to GalR1 C-terminus. AID 651719;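 active means inhibition above the screen-wide average plus 3 SD, cut at about 13% in these data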;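 further: forskolin and galanin both at EC90 stimulate the cells; cAMP rise reported by CNG channel membrane potential dye signal; 0% = forskolin plus galanin with DMSO and 100% = forskolin alone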
Target sequence (O60755 1-299 limits assumed): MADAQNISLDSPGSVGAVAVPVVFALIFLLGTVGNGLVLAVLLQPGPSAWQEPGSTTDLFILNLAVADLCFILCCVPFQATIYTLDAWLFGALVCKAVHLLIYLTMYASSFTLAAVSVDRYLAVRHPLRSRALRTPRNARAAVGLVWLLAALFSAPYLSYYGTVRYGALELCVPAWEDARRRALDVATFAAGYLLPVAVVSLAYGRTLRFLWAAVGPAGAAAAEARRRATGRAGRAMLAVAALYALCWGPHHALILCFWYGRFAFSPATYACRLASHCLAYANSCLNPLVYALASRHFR
CHT allo act – allosteric activators of human choline transporter CHT | Q9GZV3 | CHT-expressing cells, membrane potential dye, choline EC20; active compounds read high; LV-AA mutant CHT in HEK293 cells | B-score at 10 µM | 310,000 tested, 0.49% active | AID 488977;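 active means initial fluorescence not abnormally high and integrated response B-score, plate-corrected, over 3 SD above library mean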
CHT inh – inhibits the human high affinity choline transporter. Q9GZV3. CHT-expressing cells, membrane potential dye, choline response; active compounds read low. B-score at 10 µM. 310,000 tested, 0.86% active. AID 488975;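 active means B-score over 3 SD under the library average, and starting fluorescence ratio not unusually high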;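 further: choline stimulus applied at its EC90 after an EC20 pre-addition; B-score computed on integrated fluorescence ratio after choline addition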
NR2F2 inh – inhibitors of human COUP-TFII (NR2F2) | AID 686940 | inhibition, % at 8.6 µM | 370,000 tested, 0.7% active | HEK293T NGFI-A luciferase reporter, luminescence | P24468;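 active means inhibition above a per-plate cutoff, mean inhibition of test wells between control levels plus 3 SD, cut at about 38% in these data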;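 further: cells cotransfected with COUP-TFII expression vector driving the NGFI-A reporter; 0% = median of COUP-TF2 test wells and 100% = reporter-only cells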
NR2E3 ag-2 – NR2E3 (human) agonism | 320,000 tested, 0.12% active | inhibition of corepressor binding, % at 4.78 µM | AID 2300 | GST-NR2E3/biotin-RetCOR TR-FRET, 1536-well;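 active means percent inhibition above the cutoff of mean plus 3 SD of all tested compounds, set per screening campaign, cut at about 20% in these data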;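 further: 0% = DMSO wells and 100% = biotin wells as full block of FRET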
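Assay system: NR2E3–RetCOR corepressor complex. Quantity: 1.35 nM GST-NR2E3. Buffer or medium: pH 7.5 Tris-based buffer. Reagent: biotinylated RetCOR corepressor at 7 nM final. Schedule: 5 h at 4 °C. Detection: TR-FRET, emission read at 617 and 671 nm. Replicates: one well per compound, singlicate testing.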
CHT block conf – confirmation of human choline transporter CHT inhibitors | shares compounds with CHT inh | CHT-expressing cells, choline membrane potential dye; LV-to-AA substituted CHT, HEK293 cells | CHT activity remaining % of control (active compounds read low), % at 10 µM | AID 493221 | 2,400 tested, 70% active;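 active means choline transporter activity left, mean of duplicates at 10 µM, below buffer-only control mean minus 3 SD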;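 further: depolarization triggered by choline at its EC90 following an EC20 pre-addition; 0% = hemicholinium-3 full block and 100% = buffer-only control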
HEK293 CHT ctr – activity in parental HEK293 cells lacking CHT | shares compounds with CHT inh | membrane potential dye, choline response; active = decrease or increase beyond buffer ±3SD | membrane potential ratio readout (active if shifted either direction beyond buffer ±3SD; no single direction) at 10 µM | 2,400 tested, 4% active;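 further: parental cells lack the transporter so any hit is non-specific; ratio is peak minus trough fluorescence over baseline after EC90 choline challenge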
* marks the source's active call; other numbers are inactive results; i = inactive; nt = not tested or not shown.

SMILES	NR2E3 ag-1	GalR3 antag	CHT allo act	CHT inh	NR2F2 inh	NR2E3 ag-2	CHT block conf	HEK293 CHT ctr
O=C(CSc1nc2ccccc2[nH]1)NN=Cc1c(F)cccc1Cl	nt	nt	nt	nt	-2	nt	nt	nt
CC[n+]1c(/C=C/c2ccc(OC)c(OC)c2)ccc2ccccc21	-138	-10	i	i	-40	5	nt	nt
Cc1ccsc1CNC12CC3CC(CC(C3)C1)C2	4	-5	i	-6.6*	15	2	14%*	-13*
O=C(N/C(=C\c1ccc(Br)cc1)C(=O)N1CCOCC1)c1ccccc1Cl	17	0	i	-5.6*	6	3	i	i
NCCCn1c(C(=O)c2cc(Cl)c(N)c(Cl)c2)c2ccc(C(F)(F)F)cc2[n+]1[O-]	-21	-9	i	-8.2*	-4	1	14%*	i
C=C1C(=O)[C@@]23[C@H](O)C[C@@H]4C(C)(C)CC[C@H](O)[C@]4(C)[C@@H]2C[C@H](O)[C@@H]1[C@H]3O	21	1	i	i	-17	0	nt	nt
S=C(NCc1ccccn1)Nc1ccc(Cl)cc1Cl	-22	-2	i	-5.2*	-9	1	53%*	i
Cc1ccc(C(=O)NC2CCC(C)CC2)o1 (stereo not given)	-15	-1	i	i	0	-4	nt	nt
Cc1ccc(OCCSCc2nc3ccccc3[nH]2)cc1	22	18*	i	-5.5*	24	-2	i	i
COc1ccc(/C=C\C(=O)NCC(=O)N/N=C/c2ccc(O)cc2O)cc1	6	-7	i	-5.5*	6	4	i	i
COc1ccc(NC(C)(C)c2nnnn2-c2c(C)cccc2C)cc1	-10	-3	i	-5.4*	20	1	59%*	i
O=C(CN1CCc2onc(-c3ccc(-n4cc(C5=CCCCC5)nn4)cc3)c2C1=O)N1CCOCC1	nt	nt	nt	nt	1	nt	nt	nt
CC1(C)Cc2c(C#N)c(NCc3ccco3)nc(-c3ccco3)c2CO1	-9	-5	i	i	-2	0	nt	nt
Cc1nnc(Sc2nc3ccccc3o2)c2ccccc12	-95	3	i	-5.9*	-9	1	27%*	i
O=[N+]([O-])c1ccc(O)c(/C=N/NC2=NS(=O)(=O)c3ccccc32)c1	11	-2	i	-5.6*	6	1	60%*	i
COC(=O)Nc1ccc(S(=O)(=O)NNC(=O)c2c(O)c3ccccc3n(C)c2=O)cc1	-23	1	i	-5.8*	-17	3	43%*	i
COc1cc(NC(=O)C2CCCN(S(=O)(=O)c3ccc(Cl)s3)C2)cc(OC)c1 (stereo not given)	nt	nt	nt	nt	3	nt	nt	nt
COc1ccc(OC)c(NS(=O)(=O)c2ccc(-n3cccn3)cc2)c1	-25	-5	nt	nt	9	nt	nt	nt
Cc1ccc2cc(C#N)c(N3CCN(C(=O)c4ccccc4)CC3)nc2c1	-36	-10	i	-5.2*	9	0	i	i
CCSc1nc2sc3c(c2c(=O)n1C1CCCCC1)CCN(C)C3	-34	-4	nt	nt	6	nt	nt	nt
CCOC(=O)N1CCN(C(=O)c2ccc3nc(N4CCC(C)CC4)sc3c2)CC1	-33	-1	i	-7.2*	-1	3	69%*	i
O=C(NCCCn1ccnc1)/C(=C\c1ccc(Br)cc1)NC(=O)c1ccccc1	-21	-7	i	-5*	-12	-4	59%*	i
Cc1cccc(-c2cccc3c4c([nH]c23)[C@@H]2C[C@H](N(C)C(=O)OCc3ccccc3)[C@H]([C@H](C)O)CN2CC4)c1	nt	nt	nt	nt	25	nt	nt	nt
O=c1c2c(C(F)(F)F)cc(C(F)(F)F)nc2[nH]n1-c1ccccc1	-24	-5	i	-6.1*	10	0	46%*	i
